Series [1] deals with Mycobacterium tuberculosis. Briefly: Growth inhibition of Mycobacterium tuberculosis H37Ra ATCC 25177 at dormant stage at 6.25 ug/ml measured after 12 days by XTT dye based two fold dilution method relative to control. It is filed as functional. The settings on record: H37Ra ATCC 25177, 288 h, read-out: GI. The method, boiled down:
(§1)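 MTB H37Ra was grown in Dubos medium, then exposed in Mycobacterium pheli minimal medium (pH 6.6) to compounds dissolved in DMSO. The assay ended on day 8 (active) or day 12 (dormant). Viable cells were measured by XTT reduction menadione assay at 470 nm, blank-corrected, relative to vehicle control. Triplicates were expressed as mean ± SD. MIC came from dose-response curves.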
On the technique in general: Formazan colour is commonly taken as a measure of viable cells.

A short description of series [2]: Cytotoxicity against human A549 cells measured after 48 hrs by MTT assay. It is filed as toxicity, cell-based.
For series [3], the system named is Mycobacterium tuberculosis. Briefly: Growth inhibition of Mycobacterium bovis BCG ATCC 35743 at active stage at 6.25 ug/ml measured after 8 days by nitrate reductase dye based two fold dilution method relative to control. The class given is functional. Particulars: BCG str. ATCC 35743, 192 h, read-out: GI. Summed up:
(§2)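 M. bovis BCG was grown in Dubos medium and assayed in Mycobacterium pheli minimal medium (pH 6.6), with compounds from DMSO stocks. Incubation lasted 8 days for active and 12 days for dormant cultures. Viability was read by nitrate reductase at 540 nm against cell-free blanks, with vehicle set as 100% growth. Primary screen was at 30, 10 and 3 µg/ml, in triplicate, mean ± SD. MIC was taken from dose-response curves.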

For series [4], the system named is Mycobacterium tuberculosis. Put plainly: Growth inhibition of Mycobacterium tuberculosis H37Ra ATCC 25177 at active stage measured after 8 days by XTT dye based two fold dilution method. It is filed as functional. Particulars: H37Ra ATCC 25177, 192 h. Summed up:
as §1

Series [5] relates to Pseudomonas fluorescens. Put plainly: Growth inhibition of Pseudomonas fluorescens NCIM 2036 at 30 ug/ml measured after 8 hrs relative to control. Particulars: NCIM 2036, 8 h, read-out: GI. It is filed as functional. The method, boiled down: (§3)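 Bacteria grown in LB at 37 °C and 180 rpm to OD 1. Compounds added to wells, then 0.1% inoculum of 1 OD culture (620 nm). Growth read as OD at 620 nm after 8 h for gram-negative and after 12 h for gram-positive strains.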

The test system of series [6] is Mycobacterium tuberculosis. Briefly: Growth inhibition of Mycobacterium tuberculosis H37Ra ATCC 25177 at dormant stage at 0.78 ug/ml measured after 12 days by XTT dye based two fold dilution method relative to control. It is filed as functional. The settings on record: H37Ra ATCC 25177, 288 h, read-out: GI. Summed up: as §1
In series [7] the test system is Pseudomonas fluorescens. Put plainly: Growth inhibition of Pseudomonas fluorescens NCIM 2036 at 10 ug/ml measured after 8 hrs relative to control. It is filed as functional. The settings on record: NCIM 2036, 8 h, read-out: GI. The method, boiled down:
as §3

The test system of series [8] is Mycobacterium tuberculosis. Briefly: Growth inhibition of Mycobacterium tuberculosis H37Ra ATCC 25177 at dormant stage at 50 ug/ml measured after 12 days by XTT dye based two fold dilution method relative to control. The class given is functional. The settings on record: H37Ra ATCC 25177, 288 h, read-out: GI. Summed up:
as §1

Series [9] concerns Mycobacterium tuberculosis. Put plainly: Growth inhibition of Mycobacterium bovis BCG ATCC 35743 at dormant stage at 0.78 ug/ml measured after 12 days by nitrate reductase dye based two fold dilution method relative to control. It is filed as functional. The settings on record: BCG str. ATCC 35743, 288 h, read-out: GI. The method, boiled down: as §2
The test system of series [10] is Mycobacterium tuberculosis. Briefly: Growth inhibition of Mycobacterium bovis BCG ATCC 35743 at dormant stage at 25 ug/ml measured after 12 days by nitrate reductase dye based two fold dilution method relative to control. The class given is functional. Particulars: BCG str. ATCC 35743, 288 h, read-out: GI. Summed up: as §2
The subject of series [11] is Mycobacterium tuberculosis. Briefly: Growth inhibition of Mycobacterium tuberculosis H37Ra ATCC 25177 at dormant stage at 3.13 ug/ml measured after 12 days by XTT dye based two fold dilution method relative to control. The class given is functional. The settings on record: H37Ra ATCC 25177, 288 h, read-out: GI. The method, boiled down: as §1
For the next series, the system named is Staphylococcus aureus. Briefly: Antibacterial activity against of Staphylococcus aureus NCIM 2010 measured after 12 hrs. It is filed as functional. The settings on record: NCIM 2010, 12 h. Summed up:
as §3

Series [12] deals with Escherichia coli. Put plainly: Growth inhibition of Escherichia coli NCIM 2688 at 10 ug/ml measured after 8 hrs relative to control. It is filed as functional. Particulars: NCIM 2688, 8 h, read-out: GI. The method, boiled down: as §3
In series [13] the test system is Pseudomonas fluorescens. Put plainly: Growth inhibition of Pseudomonas fluorescens NCIM 2036 at 3 ug/ml measured after 8 hrs relative to control. The class given is functional. Particulars: NCIM 2036, 8 h, read-out: GI. Summed up: as §3
In series [14] the test system is Escherichia coli. Briefly: Growth inhibition of Escherichia coli NCIM 2688 at 3 ug/ml measured after 8 hrs relative to control. It is filed as functional. Particulars: NCIM 2688, 8 h, read-out: GI. The method, boiled down:
as §3

A further series relates to Aspergillus niger. Briefly: Antifungal activity against Aspergillus niger NCIM 1196 by standard agar method. It is filed as functional. Summed up:
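MICs determined by standard agar method; DMSO as solvent control.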

Series [15] deals with Bacillus subtilis. Briefly: Growth inhibition of Bacillus subtilis NCIM 2079 at 30 ug/ml measured after 12 hrs relative to control. The class given is functional. Particulars: NCIM 2079, 12 h, read-out: GI. The method, boiled down:
as §3

Series [16] relates to Mycobacterium tuberculosis. Put plainly: Growth inhibition of Mycobacterium bovis BCG ATCC 35743 at active stage at 12.5 ug/ml measured after 8 days by nitrate reductase dye based two fold dilution method relative to control. It is filed as functional. Particulars: BCG str. ATCC 35743, 192 h, read-out: GI.
Series [17] has as its system Mycobacterium tuberculosis. Put plainly: Growth inhibition of Mycobacterium bovis BCG ATCC 35743 at dormant stage at 6.25 ug/ml measured after 12 days by nitrate reductase dye based two fold dilution method relative to control. Particulars: BCG str. ATCC 35743, 288 h, read-out: GI. The class given is functional. Summed up: as §2
In series [18] the test system is Bacillus subtilis. Briefly: Growth inhibition of Bacillus subtilis NCIM 2079 at 3 ug/ml measured after 12 hrs relative to control. It is filed as functional. The settings on record: NCIM 2079, 12 h, read-out: GI. Summed up: as §3
In series [19] the test system is Mycobacterium tuberculosis. Put plainly: Growth inhibition of Mycobacterium bovis BCG ATCC 35743 at dormant stage at 100 ug/ml measured after 12 days by nitrate reductase dye based two fold dilution method relative to control. The class given is functional. Particulars: BCG str. ATCC 35743, 288 h, read-out: GI. The method, boiled down: as §2

Each structure is given as a SMILES string. ≈ marks a conversion by molar mass, not a printed value.

As usually defined, the GI50 is the concentration giving 50% growth inhibition. The term IC50 denotes the concentration that gives 50% inhibition. A lower IC50 goes with higher potency. By IC90 is commonly meant the concentration at which the effect reaches the 90% level. Low readings indicate greater potency, high ones weaker potency. What is called MIC is the lowest concentration found to suppress growth. The low end stands for a more susceptible organism, the high end for a less susceptible organism. As for `Cc1cccc2cc(/C=C3\SC(=S)NC3=O)c(Cl)nc12`, the inhibition of growth at 6.25 µg/mL in series [1] came to 38.3%; in series [3], 87.8%; in series [17], 62.9%. Besides, the GI50 at 48 h in [2] is greater than 100 µg/mL. For the same compound, the IC50 in series [4] was 4.8 µg/mL (≈ 15 µM). Moreover, the IC90 in series [4] turned out to be 18.2 µg/mL (≈ 56.7 µM). For the same compound, the figures for the inhibition of growth at 30 µg/mL in the series on Pseudomonas fluorescens [5] and in the series on Bacillus subtilis [15] were 59% and 6.66%, respectively. Moreover, the results for the inhibition of growth at 0.78 µg/mL in series [6] and in series [9] were -16.1% and -16.3%, respectively. Besides, the inhibition of growth at 10 µg/mL in the series with Pseudomonas fluorescens [7] is 22.9%; with Escherichia coli [12] it was 27.5%. Moreover, in [8], the inhibition of growth at 50 µg/mL worked out at 99.8%. In addition, the inhibition of growth at 25 µg/mL in series [10] came out at 101%. For the same compound, in series [11], the inhibition of growth at 3.13 µg/mL is -0.35%. Further, the MIC is greater than 30 µg/mL against Staphylococcus aureus and 150 µg/mL (≈ 468 µM) in the series with Aspergillus niger. Moreover, the figures for the inhibition of growth at 3 µg/mL with Pseudomonas fluorescens [13], in the series with Escherichia coli [14] and in the series on Bacillus subtilis [18] were 16.9%, 26.2% and 3.54%, respectively. Also, the inhibition of growth at 12.5 µg/mL in [16] amounted to 99.5%. For the same compound, the inhibition of growth at 100 µg/mL in series [19] was 95%.

These data come from ChEMBL document CHEMBL3877264, “Quinolidene-rhodanine conjugates: Facile synthesis and biological evaluation” (Eur J Med Chem, 2017).
